The record followed here is ChEMBL document CHEMBL1147752, “Pyrazoloheteroaryls: novel p38alpha MAP kinase inhibiting scaffolds with oral activity” (Bioorg Med Chem Lett, 2006).

Data set [1] has as its target Mitogen-activated protein kinase 14 (Mus musculus, UniProt P47811). In words: Inhibitory activity against murine p38-alpha MAPK. Summed up: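 Kinase assay with phosphorylated His-tagged p38α MAP kinase of murine origin (10 ng/well). Substrate was immobilised GST-ATF-2, with 120 µM cold ATP present. Result expressed as IC50 (nM).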
For another data set, the system named is Mus musculus. As to the kind of experiment: Inhibition of LPS-induced TNFalpha release in mouse at 20 mg/kg, po. The format is functional. The note with it: OF1. The method, boiled down: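 Female OF1 mice, eight weeks old, given compound orally by gavage as a DMSO/cornoil solution at 20 mg/kg. One hour after dosing, LPS (20 mg/kg) injected iv to stimulate TNF-α release into plasma. Blood collected one hour later; plasma TNF-α measured by mouse-specific ELISA; reported as % inhibition.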

Data set [2] concerns Rattus norvegicus. As to the kind of experiment: Inhibition of adjuvant-induced arthritis in rat at 25 mg/kg, po. The format is functional. The following applies: Wistar. The method, boiled down:
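Female Wistar rats immunized with Mycobacterium tuberculosis on day 0. Compound dosed orally at 25 mg/kg twice daily from day 14 to day 20. Joint swelling measured on day 20; paw swelling inhibition expressed as %.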

For data set [3], the system named is Rattus norvegicus. In words: Inhibition of collagen-induced arthritis in rat at 10 mg/kg, po. The format is functional. The method, boiled down: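 Collagen-induced arthritis in rats. Compounds given orally once daily (q.d.) for 10 days; swelling inhibition recorded.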
The nature of data set [4]: Cmax in rat administered at 1 mg/kg, po. The format is ADME, organism-based. Set-up: dose 1 mg/kg, route oral. The following applies: in vivo.
Data set [5] can be described thus: Oral bioavailability in rat. The format is ADME, organism-based. The note with it: in vivo.
Data set [6] can be described thus: Half life in rat. The note with it: in vivo. The format is ADME, organism-based.
Data set [7] addresses T1, Fibroblast growth factor receptor (Homo sapiens, UniProt P22607+P11362+P22455+P21802). As to the kind of experiment: Inhibitory activity against FGFR. The format is protein assay.
Data set [8] deals with Mitogen-activated protein kinase 9 (Homo sapiens, UniProt P45984). As to the kind of experiment: Inhibitory activity against JNK2.
Data set [9] addresses T2, Epidermal growth factor receptor (Homo sapiens, UniProt P00533). As to the kind of experiment: Inhibitory activity against HER1.
The target of data set [10] is T3, Receptor tyrosine-protein kinase erbB-2 (Homo sapiens, UniProt P04626). In words: Inhibitory activity against HER2.
The nature of data set [11]: AUC in rat. The format is ADME, organism-based. The following applies: plasma.
For data set [12], the target named is Insulin-like growth factor 1 receptor (Homo sapiens) (UniProt P08069). As to the kind of experiment: Inhibition of IGF1R at 10 uM.
Data set [13] has as its target RAF proto-oncogene serine/threonine-protein kinase (Homo sapiens) (UniProt P04049). As to the kind of experiment: Inhibition of c-Raf at 10 uM.
Data set [14] concerns the target Hepatocyte growth factor receptor (Homo sapiens, UniProt P08581). In words: Inhibitory activity against c-Met.
Data set [15] deals with Cyclin-dependent kinase 1 (Homo sapiens) (UniProt P06493). In words: Inhibition of CDK1 at 10 uM.
Data set [16] concerns the target T3, Receptor tyrosine-protein kinase erbB-2. In words: Inhibition of HER2 at 10 uM.
The target in data set [17] is Mast/stem cell growth factor receptor Kit (Homo sapiens) (UniProt P10721). In words: Inhibition of c-Kit at 10 uM.
The target in data set [18] is T2, Epidermal growth factor receptor. The following applies: 10 uM.
Data set [19] has as its target T1, Fibroblast growth factor receptor. As to the kind of experiment: Inhibition of FGFR at 10 uM. The format is protein assay.

Mitogen-activated protein kinase 14, sequence (P47811 whole entry): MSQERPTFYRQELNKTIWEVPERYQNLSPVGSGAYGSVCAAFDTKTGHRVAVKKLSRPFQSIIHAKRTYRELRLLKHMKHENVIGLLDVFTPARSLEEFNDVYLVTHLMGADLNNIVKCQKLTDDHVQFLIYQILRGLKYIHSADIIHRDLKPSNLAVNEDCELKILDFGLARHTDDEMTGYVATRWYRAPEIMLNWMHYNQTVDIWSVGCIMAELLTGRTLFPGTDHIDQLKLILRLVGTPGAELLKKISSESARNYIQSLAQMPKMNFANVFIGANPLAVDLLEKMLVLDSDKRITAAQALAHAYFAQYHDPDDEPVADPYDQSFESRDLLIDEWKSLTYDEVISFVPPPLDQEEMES
Mitogen-activated protein kinase 9, sequence (P45984 whole entry): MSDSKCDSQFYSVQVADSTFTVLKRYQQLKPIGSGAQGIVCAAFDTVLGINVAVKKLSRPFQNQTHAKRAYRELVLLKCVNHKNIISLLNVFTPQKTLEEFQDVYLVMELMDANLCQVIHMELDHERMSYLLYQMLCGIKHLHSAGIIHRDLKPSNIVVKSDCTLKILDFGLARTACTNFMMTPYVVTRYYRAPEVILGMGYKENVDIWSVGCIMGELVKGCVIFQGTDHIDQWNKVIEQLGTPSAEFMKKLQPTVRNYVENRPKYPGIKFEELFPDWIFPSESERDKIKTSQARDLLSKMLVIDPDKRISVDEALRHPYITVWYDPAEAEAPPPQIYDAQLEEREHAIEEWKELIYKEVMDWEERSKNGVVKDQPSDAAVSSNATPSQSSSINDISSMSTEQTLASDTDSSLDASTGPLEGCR
T2 sequence (P00533 whole entry): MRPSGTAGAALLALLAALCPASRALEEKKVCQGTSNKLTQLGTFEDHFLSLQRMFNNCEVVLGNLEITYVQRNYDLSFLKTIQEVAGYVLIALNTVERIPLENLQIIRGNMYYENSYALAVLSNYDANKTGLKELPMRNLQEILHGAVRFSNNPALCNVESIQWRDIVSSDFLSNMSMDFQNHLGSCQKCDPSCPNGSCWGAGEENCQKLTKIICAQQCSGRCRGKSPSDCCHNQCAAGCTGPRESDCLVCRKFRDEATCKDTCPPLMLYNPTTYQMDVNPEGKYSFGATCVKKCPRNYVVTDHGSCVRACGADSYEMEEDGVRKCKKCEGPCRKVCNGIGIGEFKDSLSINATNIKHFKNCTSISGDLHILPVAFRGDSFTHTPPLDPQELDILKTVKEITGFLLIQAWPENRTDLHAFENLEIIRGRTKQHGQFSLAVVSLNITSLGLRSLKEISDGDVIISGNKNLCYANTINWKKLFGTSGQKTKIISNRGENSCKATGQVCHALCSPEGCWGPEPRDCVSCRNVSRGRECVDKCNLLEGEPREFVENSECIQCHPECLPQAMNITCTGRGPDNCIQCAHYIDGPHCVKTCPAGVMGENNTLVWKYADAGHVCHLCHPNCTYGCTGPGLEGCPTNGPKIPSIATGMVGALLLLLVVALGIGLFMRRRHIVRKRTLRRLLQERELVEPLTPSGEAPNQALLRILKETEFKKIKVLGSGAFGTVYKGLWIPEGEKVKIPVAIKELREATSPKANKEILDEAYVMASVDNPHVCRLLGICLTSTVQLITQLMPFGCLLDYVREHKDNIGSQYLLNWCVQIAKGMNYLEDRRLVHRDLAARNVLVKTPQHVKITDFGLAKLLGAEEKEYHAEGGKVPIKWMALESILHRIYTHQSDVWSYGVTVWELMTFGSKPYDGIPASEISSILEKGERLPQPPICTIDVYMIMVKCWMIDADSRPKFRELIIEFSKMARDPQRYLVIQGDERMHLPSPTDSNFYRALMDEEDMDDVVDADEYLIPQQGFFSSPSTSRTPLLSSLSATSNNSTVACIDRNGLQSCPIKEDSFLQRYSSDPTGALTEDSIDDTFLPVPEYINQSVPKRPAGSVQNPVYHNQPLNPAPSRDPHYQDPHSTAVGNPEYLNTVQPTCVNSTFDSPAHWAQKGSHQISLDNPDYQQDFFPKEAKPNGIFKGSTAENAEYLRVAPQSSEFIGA
Insulin-like growth factor 1 receptor (Homo sapiens), sequence (P08069 31-736 limits assumed): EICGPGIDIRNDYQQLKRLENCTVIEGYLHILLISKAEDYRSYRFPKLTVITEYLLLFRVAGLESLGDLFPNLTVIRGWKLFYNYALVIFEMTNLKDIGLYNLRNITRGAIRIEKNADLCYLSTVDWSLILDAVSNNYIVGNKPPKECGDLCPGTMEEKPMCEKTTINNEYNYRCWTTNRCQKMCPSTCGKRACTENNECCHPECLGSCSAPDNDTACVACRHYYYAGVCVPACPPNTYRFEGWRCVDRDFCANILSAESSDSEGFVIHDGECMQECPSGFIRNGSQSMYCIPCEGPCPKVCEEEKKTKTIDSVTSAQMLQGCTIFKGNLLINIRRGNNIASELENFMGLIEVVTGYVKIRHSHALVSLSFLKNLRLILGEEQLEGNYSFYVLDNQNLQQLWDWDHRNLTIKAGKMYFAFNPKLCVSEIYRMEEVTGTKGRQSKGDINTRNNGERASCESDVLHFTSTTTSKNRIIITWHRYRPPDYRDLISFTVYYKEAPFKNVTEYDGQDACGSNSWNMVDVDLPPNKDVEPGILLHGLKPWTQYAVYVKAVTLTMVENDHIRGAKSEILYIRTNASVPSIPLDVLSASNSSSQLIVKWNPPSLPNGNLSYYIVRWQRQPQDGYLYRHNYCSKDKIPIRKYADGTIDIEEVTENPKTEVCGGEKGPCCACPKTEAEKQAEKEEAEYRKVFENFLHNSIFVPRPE
Insulin-like growth factor 1 receptor (Homo sapiens), sequence (P08069 741-1367 limits assumed): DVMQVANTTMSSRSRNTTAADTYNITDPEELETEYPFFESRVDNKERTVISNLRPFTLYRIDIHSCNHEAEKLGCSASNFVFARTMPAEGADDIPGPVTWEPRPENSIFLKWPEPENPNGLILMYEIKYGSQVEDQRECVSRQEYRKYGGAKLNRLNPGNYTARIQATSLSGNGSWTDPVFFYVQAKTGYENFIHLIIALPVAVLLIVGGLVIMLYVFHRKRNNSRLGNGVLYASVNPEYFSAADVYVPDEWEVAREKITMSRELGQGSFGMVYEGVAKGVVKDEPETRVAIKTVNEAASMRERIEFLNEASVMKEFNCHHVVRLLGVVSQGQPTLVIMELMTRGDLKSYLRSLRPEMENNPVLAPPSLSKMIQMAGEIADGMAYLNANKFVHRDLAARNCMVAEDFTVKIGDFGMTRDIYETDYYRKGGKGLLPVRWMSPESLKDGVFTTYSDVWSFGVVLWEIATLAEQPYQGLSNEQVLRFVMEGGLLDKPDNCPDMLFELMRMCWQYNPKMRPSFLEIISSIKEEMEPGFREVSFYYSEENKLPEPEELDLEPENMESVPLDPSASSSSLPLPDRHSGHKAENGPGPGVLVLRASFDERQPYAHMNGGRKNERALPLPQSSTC
T3 sequence (P04626 whole entry): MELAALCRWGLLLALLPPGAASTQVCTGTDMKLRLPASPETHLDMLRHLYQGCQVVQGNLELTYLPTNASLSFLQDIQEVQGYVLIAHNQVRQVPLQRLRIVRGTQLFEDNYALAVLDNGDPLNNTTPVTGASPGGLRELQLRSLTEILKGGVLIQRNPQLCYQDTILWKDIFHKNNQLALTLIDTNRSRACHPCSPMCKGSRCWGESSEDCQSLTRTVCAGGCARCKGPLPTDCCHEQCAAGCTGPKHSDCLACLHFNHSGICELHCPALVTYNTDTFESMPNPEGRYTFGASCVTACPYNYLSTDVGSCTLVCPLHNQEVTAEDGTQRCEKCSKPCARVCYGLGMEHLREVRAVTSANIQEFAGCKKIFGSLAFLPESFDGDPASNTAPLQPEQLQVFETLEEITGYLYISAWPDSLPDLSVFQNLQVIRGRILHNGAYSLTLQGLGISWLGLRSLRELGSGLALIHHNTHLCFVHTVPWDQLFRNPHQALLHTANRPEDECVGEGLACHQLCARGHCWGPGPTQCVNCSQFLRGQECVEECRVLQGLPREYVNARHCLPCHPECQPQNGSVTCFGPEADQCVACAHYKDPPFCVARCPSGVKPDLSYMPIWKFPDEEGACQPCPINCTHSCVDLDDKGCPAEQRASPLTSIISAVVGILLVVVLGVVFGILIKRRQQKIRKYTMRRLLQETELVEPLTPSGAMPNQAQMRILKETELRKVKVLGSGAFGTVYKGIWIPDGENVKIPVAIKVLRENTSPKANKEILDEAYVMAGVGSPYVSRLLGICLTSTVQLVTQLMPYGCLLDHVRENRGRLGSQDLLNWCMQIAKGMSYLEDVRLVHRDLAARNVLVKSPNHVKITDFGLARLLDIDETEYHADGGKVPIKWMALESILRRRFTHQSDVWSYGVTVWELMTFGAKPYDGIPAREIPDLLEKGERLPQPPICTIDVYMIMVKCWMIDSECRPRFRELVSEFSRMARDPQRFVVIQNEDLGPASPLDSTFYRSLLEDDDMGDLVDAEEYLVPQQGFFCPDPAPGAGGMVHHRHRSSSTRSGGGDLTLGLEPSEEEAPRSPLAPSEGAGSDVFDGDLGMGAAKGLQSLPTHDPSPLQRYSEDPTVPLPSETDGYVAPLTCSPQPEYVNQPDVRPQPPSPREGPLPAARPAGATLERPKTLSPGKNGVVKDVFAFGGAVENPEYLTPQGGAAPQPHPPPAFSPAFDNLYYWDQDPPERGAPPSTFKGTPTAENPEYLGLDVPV
Cyclin-dependent kinase 1 (Homo sapiens), sequence (P06493 whole entry, looked up): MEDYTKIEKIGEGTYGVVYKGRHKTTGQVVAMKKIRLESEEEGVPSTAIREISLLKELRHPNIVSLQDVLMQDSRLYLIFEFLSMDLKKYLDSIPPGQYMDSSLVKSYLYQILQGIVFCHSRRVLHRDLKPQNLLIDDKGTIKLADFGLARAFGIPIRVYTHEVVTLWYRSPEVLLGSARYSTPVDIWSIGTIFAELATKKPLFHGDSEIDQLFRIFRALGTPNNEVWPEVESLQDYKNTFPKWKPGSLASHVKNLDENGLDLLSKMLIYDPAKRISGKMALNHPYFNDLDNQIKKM

In data set [1], `COc1ccc(C(=O)N2CCNCC2)cc1-c1[nH]nc2nc(Nc3ccc(F)cc3F)ccc12` came in with an IC50 of 280 nM. Also, the inhibition in vivo at 20 mg/kg in the data set with Mus musculus is 3%.
For `COc1ccc(C#CC(C)(C)O)cc1-c1[nH]nc2nc(Nc3ccc(F)cc3F)ncc12`, the IC50 in data set [1] worked out at 19 nM. The inhibition in vivo at 25 mg/kg with Rattus norvegicus [2] was 34%. Besides, 20 mg/kg produced 98% inhibition in vivo with Mus musculus.
In the case of `COc1ccc(CCCN(C)C)cc1-c1[nH]nc2nc(Nc3ccc(F)cc3F)ncc12`, in [1], the IC50 came out at 11 nM. This compound yielded an inhibition in vivo at 20 mg/kg in the data set with Mus musculus of 93%.
Take `COc1ccc(CNC2CCOCC2)cc1-c1n[nH]c2nc(Nc3ccc(F)cc3F)ccc12`: in [1], the IC50 is 94 nM. Also, the inhibition in vivo at 10 mg/kg with Rattus norvegicus [3] amounted to 10%. In addition, the inhibition in vivo at 25 mg/kg with Rattus norvegicus [2] is 46%. In the data set with Mus musculus, this compound displayed an inhibition in vivo at 20 mg/kg of 80%.
As to `COc1ccc(C(=O)NC2CCCC2)cc1-c1[nH]nc2nc(Nc3ccc(F)cc3F)ccc12`, in data set [4], the peak level (Cmax) was 6 nM. In data set [5], this compound yielded a bioavailability of 26%. In [1], 5 nM corresponded to half-maximal inhibition (IC50). Further, the inhibition in vivo at 25 mg/kg with Rattus norvegicus [2] turned out to be 34%. At 20 mg/kg the inhibition in vivo in the data set on Mus musculus was 97%. The same compound showed a half-life in [6] of 1.6 h.
`COc1ccc(C#CCN2CCN(C)CC2)cc1-c1[nH]nc2nc(Nc3ccc(F)cc3F)ncc12` came in with an IC50 in [1] of 0.9 nM. Also, 20 mg/kg produced 96% inhibition in vivo in the data set on Mus musculus.
In [1], `COc1ccc(C(=O)O)cc1-c1[nH]nc2nc(Nc3ccc(F)cc3F)ccc12` had an IC50 of 200 nM.
In the case of `COc1ccc(CCC(C)(C)O)cc1-c1[nH]nc2nc(Nc3ccc(F)cc3F)ncc12`, in [1], the half-maximal inhibitory concentration (IC50) was found to be 47 nM. Further, the inhibition in vivo at 25 mg/kg in the data set on Rattus norvegicus [2] came out at 36%. In the data set on Mus musculus, this compound came in with an inhibition in vivo at 20 mg/kg of 98%.
In the case of `COc1ccc(C#CC(C)(C)N)cc1-c1[nH]nc2nc(Nc3ccc(F)cc3F)cnc12`, the bioavailability in [5] turned out to be 9%. Moreover, in [1], the IC50 was found to be 10 nM. Moreover, the inhibition in vivo at 25 mg/kg in the data set on Rattus norvegicus [2] stood at 37%. In the data set on Mus musculus, this compound gave an inhibition in vivo at 20 mg/kg of 98%. Moreover, the half-life in data set [6] is 2.6 h.
`COc1ccc(CCCN2CCN(C)CC2)cc1-c1[nH]nc2nc(Nc3ccc(F)cc3F)ncc12` yielded an IC50 in data set [1] of 14 nM. In the data set on Mus musculus, this compound gave an inhibition in vivo at 20 mg/kg of 73%.
The corresponding values for `COc1ccc(CCC(C)(C)N)cc1-c1[nH]nc2nc(Nc3ccc(F)cc3F)cnc12` are 29 nM and 0%.
Take `COc1ccc(CCC(C)(C)N)cc1-c1[nH]nc2nc(Nc3ccc(F)cc3F)ncc12`: the IC50 in data set [1] is 43 nM. The compound also returned an inhibition in vivo at 20 mg/kg in the data set on Mus musculus of 68%.
`COc1ccc(C#CCN(C)C)cc1-c1[nH]nc2nc(Nc3ccc(F)cc3F)ncc12` returned an IC50 in [1] of 0.6 nM. The same compound yielded an inhibition in vivo at 20 mg/kg in the data set with Mus musculus of 96%.
Turning to `COc1ccc(C#CC(C)(C)N)cc1-c1[nH]nc2nc(Nc3ccc(F)cc3F)ncc12`, the IC50 stood at 10000 nM in data set [7]; 8300 nM in [8]; 5200 nM in data set [9]; 5000 nM in data set [10]; 12 nM in data set [1]; 1500 nM in data set [14]. This compound came in with a bioavailability in data set [5] of 16%. Further, in [11], the AUC turned out to be 512 ng·h/mL. In addition, 10 mg/kg produced 75% inhibition in vivo in the data set with Rattus norvegicus [3]. Besides, the inhibition in vivo at 25 mg/kg in the data set with Rattus norvegicus [2] came to 69%. Moreover, the inhibition in data set [12] and in data set [13] was 0% in each case. This compound also registered an inhibition in vivo at 20 mg/kg in the data set on Mus musculus of 85%.
Turning to `COc1ccc(C(=O)NC2CCOCC2)cc1-c1[nH]nc2nc(Nc3ccc(F)cc3F)ccc12`, in data set [4], the Cmax was determined as 6 nM. The bioavailability in data set [5] is 22%. This compound also gave a half-inhibitory concentration (IC50) in [1] of 0.7 nM. In the data set with Rattus norvegicus [2], the inhibition in vivo at 25 mg/kg turned out to be 28%. In the data set on Mus musculus, this compound came in with an inhibition in vivo at 20 mg/kg of 97%. The half-life in [6] is 1.4 h.
Compound `COc1ccc(C#CC(C)(C)N)cc1-c1[nH]nc2nc(Nc3ccc(F)cc3F)ccc12` displayed a Cmax in data set [4] of 52 nM. Besides, the IC50 in data set [8] stood at 100000 nM; in [1], 20 nM. In data set [5], this compound displayed a bioavailability of 95%. In addition, the inhibition in data set [15] and in data set [12] was 0% each time. The AUC in [11] was 422 ng·h/mL. For the same compound, 10 mg/kg produced 85% inhibition in vivo in the data set on Rattus norvegicus [3]. Besides, the inhibition in vivo at 25 mg/kg with Rattus norvegicus [2] was found to be 49%. Besides, the inhibition in vivo at 20 mg/kg in the data set on Mus musculus amounted to 98%.
In data set [4], `COc1ccc(C#CC(C)(C)O)cc1-c1[nH]nc2nc(Nc3ccc(F)cc3F)cnc12` came in with a Cmax of 160 nM. The IC50 in data set [8] is above 100000 nM; in [1], 7 nM. Moreover, the inhibition is 0% in [16], 0% in data set [17], 0% in data set [18] and -5% in [19]. Further, in [5], the bioavailability was determined as 22%. In addition, the inhibition in vivo at 10 mg/kg in the data set on Rattus norvegicus [3] is 57%. In addition, the inhibition in vivo at 25 mg/kg with Rattus norvegicus [2] was 41%. In the data set with Mus musculus, this compound registered an inhibition in vivo at 20 mg/kg of 98%.
For the compound `COc1ccc(CNC2CCCC2)cc1-c1[nH]nc2nc(Nc3ccc(F)cc3F)ccc12`, in [1], the IC50 turned out to be 58 nM. The compound also registered an inhibition in vivo at 20 mg/kg with Mus musculus of 38%.
As to `COc1ccc(CCC(C)(C)N)cc1-c1[nH]nc2nc(Nc3ccc(F)cc3F)ccc12`, in data set [4], the Cmax came out at 11 nM. In [5], this compound had a bioavailability of 20%. The compound also had an IC50 in data set [1] of 33 nM. Moreover, the inhibition in vivo at 25 mg/kg with Rattus norvegicus [2] is 9%. The compound further registered an inhibition in vivo at 20 mg/kg in the data set on Mus musculus of 78%.
In data set [1], `COc1ccc(CCC(C)(C)O)cc1-c1[nH]nc2nc(Nc3ccc(F)cc3F)cnc12` yielded a half-maximal inhibitory concentration (IC50) of 21 nM. At 20 mg/kg the inhibition in vivo in the data set with Mus musculus was 94%.

As usually defined, the IC50 is the midpoint of a concentration-inhibition curve. By inhibition in vivo is commonly meant the share of the control response that was lost under treatment. A word on the Cmax: it is the highest concentration seen after dosing. The bioavailability is the share of a dose that reaches the circulation, judged against a reference dose that is usually intravenous. High values mean good availability, low ones poor availability. What is called half-life is the time needed for the level to fall by half in the phase considered. In general, AUC refers to the area under the concentration-time curve, a measure of exposure. A low value points to low exposure. A word on the inhibition: it is the relative decrease from the control value, in per cent.
